Bioassay records from PubChem.
Compounds with a hit are over-represented: about 4.9% of the library has one in this group of screens.
APP 5'UTR act – APP 5'UTR luciferase reporter activation; SH-SY5Y APP 5'UTR luciferase reporter, luminescence; zero percent = DMSO vehicle wells; activation, % at 2 µM; 1% of 190,000 active;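 active means activation above a set limit, based on mean plus 3 SD of controls, cut at about 140% in these data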
STAT1 activator – increases IFN-gamma driven STAT1 reporter signal. 2.6% of 200,000 active. NIH 3T3 STAT1-luciferase reporter, luminescence; 100% = IFN-gamma alone, no compound. activation (% of control), % at 5.5 µM;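 active means activation above the screen-wide mean activation plus 3 SD, cut at about 130% in these data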;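 further: raw ratio to IFN-gamma control signal so 100% means no change and 0% no light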
STAT1 blocker – reduces IFN-gamma driven STAT1 reporter signal. NIH 3T3 STAT1-luciferase reporter, luminescence. inhibition, % at 5.5 µM. 0.35% of 200,000 active. AID 920;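 active means inhibition above a set limit, the mean inhibition across all tested compounds plus 3 SD, cut at about 34% in these data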;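 further: 0% = IFN-gamma with DMSO and 100% = IFN-gamma with 300 µM nifuroxazide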
NF-kB neuron act – raises NF-kB expression in human neuronal cells; AID 1239; NF-kB reporter expression; hits give high values; fold change at 12.5 µM; 1.6% of 190,000 active; in the data active means fold change above about 3.3
STAT3 act – increases IL-6 driven STAT3 reporter signal; U3A cells, IL-6 STAT3-luciferase reporter, luminescence; 100% = signal with IL-6 EC80 alone; 0.91% of 190,000 active; AID 871; activation (% of control), % at 5.6 µM;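 active means activation above the screen-wide mean of compound activation plus 3 SD, cut at about 130% in these data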;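 further: 0% = background luminescence of wells with medium and substrate only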
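Test system: human U3A cells carrying STAT3-luciferase construct; control set: IL-6-only wells as 100% reference; timing: compound pre-incubation 1 h before IL-6, then 6 h stimulation at 37 °C; also added: IL-6 stimulus at 33 ng/mL final; evaluation: % activation versus median of IL-6-stimulated wells; detection: reporter luminescence signal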
STAT3 blocker – inhibitors of IL-6 induced STAT3 signaling. U3A cells, IL-6 STAT3-luciferase reporter, luminescence; host cell line lacks STAT1. inhibition, % at 5.5 µM. 0.89% of 190,000 active. AID 862;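 active means inhibition above the mean inhibition across all screened compounds plus 3 SD, cut at about 44% in these data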;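 further: 0% = DMSO only wells and 100% = 100 µM nifuroxazide control wells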
* = called active by the depositor; / = not tested or not shown.

SMILES	APP 5'UTR act	STAT1 activator	STAT1 blocker	NF-kB neuron act	STAT3 act	STAT3 blocker
CCOc1cc(C=O)cc(Cl)c1OCC(N)=O	-9	95	5	1.3	103	9
Cn1cccc1C(=O)C(=O)Nc1ccccc1	145*	121	-23	5.9*	79	28
c1ccc(CCNc2nc(-c3cccnc3)cs2)cc1	26	133*	-37	1.8	102	8
O=C(NC1CCCC1)C(c1ccc(F)cc1)N(Cc1ccccc1Cl)C(=O)CCl (configuration not stated)	-4	97	4	1	104	-8
COc1cc(OC)cc(C(=O)Nc2ccc([N+](=O)[O-])cn2)c1	10	102	-2	1.4	93	11
Cc1ccc(S(=O)(=O)N2CCOCC2)cc1C(=O)OCC(=O)N1c2ccccc2NC(=O)C1(C)C	3	89	12	0.64	94	6
Nc1ccccc1C(=O)/C=C/c1ccc2c(c1)OCO2	129	110	-11	7.2*	99	-2
Cc1cccnc1NC(=S)NC(=O)c1cncc(Br)c1	70	122	-24	2.2	101	4
CCOc1ccc(N=C(/C(C(=O)C(=O)N2CCOCC2)=C(\O)c2ccccc2)c2ccccc2)cc1	88	139*	-44	2.1	96	9
O=S(=O)(c1ccc(Cl)cc1)N1c2ccccc2Oc2nc3ccccc3nc21	15	100	0	1.1	98	5
Cc1ccc(C)c2[nH]c(=O)c(C(c3nnnn3C(C)(C)C)N3CC=C(c4ccc(F)cc4)CC3)cc12 (configuration not stated)	0	69	35*	0.88	106	-10
O=C(Nc1ccccc1)Nc1cccc2nsnc12	121	140*	-44	4.3*	131	-28
COc1ccc(C2NN=C(c3ccc(C)cc3)S2)cc1OC (configuration not stated)	164*	136*	-40	3.5*	94	10
Cc1ccc(S(=O)(=O)N(C)C)cc1NC(=O)CN1C(=O)NC2(CCCc3ccccc32)C1=O (configuration not stated)	-5	94	7	1.2	95	8
c1ccc(SCc2nc(-c3ccncc3)no2)cc1	11	129*	-33	1.9	117	-17
CCOC(=O)C(=O)Nc1cccc(C(=O)OCC)c1	14	104	-4	0.96	94	9
COC(=O)c1c(N2C(=O)[C@H]3[C@@H](C2=O)[C@]2(C(=O)Nc4ccc(C)cc42)N2CCC[C@@H]32)sc(C)c1C	-13	103	-4	0.92	113	-1
O=C(NC1CCCC1)C1CCCN1C(=O)Nc1ccccc1 (configuration not stated)	-6	104	-4	0.98	104	1
Cc1ccc2nc3sc(C(=O)N4CCOCC4)c(N)c3cc2c1	192*	54	50*	1.6	29	90*
COc1ccc(S(=O)(=O)N2CCCCC2)cc1	0	94	7	1	100	3
COC(=O)c1c(N(S(C)(=O)=O)S(C)(=O)=O)sc2c1CCN(c1ncc(C(F)(F)F)cc1Cl)C2	-6	91	7	3.4*	90	13
O=c1cc(-c2ccc(F)cc2)oc2ccccc12	26	133*	-37	/	97	8
CC(C)CC(C(=O)N1CCc2ccccc2C1)N1C(=O)c2ccccc2C1=O (configuration not stated)	-13	91	9	0.83	134*	-36
O=C(O)CNS(=O)(=O)c1ccc(C2CCCCC2)cc1	10	106	-9	1	98	12
Cc1nn(-c2ccccc2)c(Cl)c1/C=N/Nc1nnc(C)c(=O)[nH]1	13	98	1	1.8	102	0
SMILES	APP 5'UTR act	STAT1 activator	STAT1 blocker	NF-kB neuron act	STAT3 act	STAT3 blocker
CC(C)c1ccc(/C=C/C(=O)Nc2nncs2)cc1	134	145*	-47	7*	85	18
C=CCn1c(C)cc(C(=O)COc2ncnc3sccc23)c1C	182*	107	-7	2.8	71	42
CC1=NC(=O)C(N=Nc2cccc3ccccc23)N1c1ccccc1 (configuration not stated)	-9	96	4	/	159*	-68
CN(C)c1ccc(/C=C2\CCCCC2=O)cc1	160*	121	-23	4.2*	101	-6
O=C(NCCN1CCOCC1)c1cc(-c2cccs2)on1	20	116	-17	5.8*	120	-17
O=C(NCCc1ccccc1)C(=Cc1ccc(C(=O)O)cc1)C(=O)NCCc1ccccc1	0	95	5	1	96	7
CC(C)(C)c1ccc(C(=O)Nc2ccc(NC(=O)c3ccco3)cc2)cc1	10	103	-3	1.4	98	6
CC(=O)Nc1cccc(-c2cn3ccc(C)cc3n2)c1	98	129*	-33	4.2*	80	25
CCCCCCCCn1cnc2c(N)c(C)c(C)cc21	-6	112	-13	4.5*	105	0
CC(C)(C)NC(=O)NC(=O)COc1ccccc1C#N	187*	140*	-44	2.1	100	4
CC(=O)Nc1nc(-c2cccs2)cs1	12	104	-4	1.6	100	3
CCc1nc(SCCO)c2oc3ccccc3c2n1	17	112	-13	1.2	95	13
Cc1c(C(=O)Nc2nc3ccccc3[nH]2)oc2ccc(Br)cc12	40	114	-15	1.1	86	12
COC(=O)c1[nH]c2ccc(Br)cc2c1NC(=O)CN1CCN(C2CCCCC2)CC1	8	90	11	4*	89	17
COc1ccccc1NC(=O)COC(=O)c1ccccc1OCC(=O)Nc1ccc(SC(F)F)cc1	18	95	6	1.2	112	-8
COc1cc(C(=O)Nc2ccc(N(C)C)cc2)c([N+](=O)[O-])cc1OC	53	146*	-49	/	100	6
Nc1nc2ccccc2n1C(=O)c1cccs1	80	113	-12	4.7*	71	38
CCn1cc(/C=C/C(=O)c2ccc(O)cc2)c(C)n1	73	117	-20	3.6*	104	0
COc1cc(/C=C/C(=O)OCC(=O)NCc2cccs2)ccc1OCC#N	3	95	5	1.2	106	-4
Cc1cc(C(F)(F)F)n2ncc(-c3ccc(F)cc3)c2n1	-8	88	13	0.93	95	11
O=C(CSc1ncnc2ccccc12)c1cccs1	139*	119	-20	4.6*	97	8
COc1ccccc1OCCn1c(=O)n(C)c2ccccc21	2	109	-11	1.4	101	6
CCOC(=O)c1ccc(NC(=O)CSc2nnc(CNc3ccc(C)cc3)n2C)cc1	12	104	-5	1.1	101	2
COCCCNC(=S)N(Cc1cccnc1)Cc1ccc(OC)c(OC)c1	8	101	-1	1	110	-15
Cc1ccc(C(=O)/C=C/Nc2ccccn2)cc1	115	24	84*	/	12	109*
O=C(CSc1ccc(-c2cccc([N+](=O)[O-])c2)nn1)N1CCCC1	17	108	-13	1.1	96	10
